Reference: ChEMBL document CHEMBL1782042, “Efficient microwave-assisted synthesis and antitumor activity of novel 4,4'-methylenebis[2-(3-aryl-4,5-dihydro-1H-pyrazol-5-yl)phenols]” (Eur J Med Chem, 2011)

What was measured:
NCI/ADR-RES [1] = assay: Cytotoxicity against human NCI/ADR-RES cells; type: cell-based
Outline: (§1)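 NCI 60 human tumour cell line screen, second stage at five concentrations (100, 10, 1.0, 0.1 and 0.01 μM). Continuous drug exposure for 48 h, with cell growth estimated by sulforhodamine B protein staining. GI50 is the drug concentration giving a 50% reduction in net protein increase relative to control cells over the incubation.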

SW-620 [2] = assay: Cytotoxicity against human SW620 cells; type: cell-based
Outline: (§2)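 NCI 60 human tumour cell line screen; five concentration levels (100, 10, 1.0, 0.1 and 0.01 μM), 48 h continuous drug exposure. Cell growth estimated by sulforhodamine B (SRB) protein staining. GI50 taken as the drug concentration giving a 50% reduction in net protein increase relative to control cells over the incubation.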

NCI-H23 [3] = assay: Cytotoxicity against human NCI-H23 cells; type: cell-based; outline: as §1
MCF7 [4] = assay: Anticancer activity against human MCF7 cells after 48 hrs by sulforhodamine B assay; type: functional; conditions: MCF7, 48 h
Outline: (§3)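 NCI 60-cell-line in vitro screen, second stage: five concentration levels (100, 10, 1.0, 0.1 and 0.01 μM) with 48 h continuous drug exposure. Cell growth was estimated by sulforhodamine B protein staining. GI50 is the drug concentration that gives a 50% reduction in net protein increase relative to control cells over the incubation.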

CCRF-CEM [5] = assay: Cytotoxicity against human CCRF-CEM cells; type: cell-based; outline: as §1
HOP-92 [6] = assay: Anticancer activity against human HOP92 cells after 48 hrs by sulforhodamine B assay; type: functional; conditions: HOP-92, 48 h; outline: as §3
NCI-H522 = assay: Anticancer activity against human NCI-H522 cells after 48 hrs by sulforhodamine B assay; type: functional; conditions: NCI-H522, 48 h; outline: as §3
LOX IMVI [7] = assay: Cytotoxicity against human LOXIMVI cells; type: cell-based; outline: as §1
HOP-92 [8] = assay: Cytotoxicity against human HOP92 cells; type: cell-based; outline: as §1
CCRF-CEM [9] = assay: Anticancer activity against human CCRF-CEM cells after 48 hrs by sulforhodamine B assay; type: functional; outline: as §3
SW-620 [10] = assay: Anticancer activity against human SW620 cells after 48 hrs by sulforhodamine B assay; type: functional; conditions: SW-620, 48 h
Outline: (§4)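 NCI 60-cell-line screen, second stage. Five concentration levels (100, 10, 1.0, 0.1 and 0.01 μM), 48 h continuous drug exposure. Cell growth was estimated by sulforhodamine B protein staining. GI50 is the concentration giving a 50% reduction in net protein increase relative to control cells over the drug incubation. Compounds entered this stage after an earlier single-dose screen.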

OVCAR-4 [11] = assay: Cytotoxicity against human OVCAR4 cells; type: cell-based; outline: as §1
SNB-75 = assay: Cytotoxicity against human SNB75 cells; type: cell-based; outline: as §2
RPMI-8226 = assay: Cytotoxicity against human RPMI8226 cells; type: cell-based; outline: as §1
UO-31 [12] = assay: Anticancer activity against human UO31 cells after 48 hrs by sulforhodamine B assay; type: functional; conditions: UO-31, 48 h; outline: as §4
A549 = assay: Cytotoxicity against human A549 cells; type: cell-based; outline: as §1
RXF 393 = assay: Anticancer activity against human RXF393 cells after 48 hrs by sulforhodamine B assay; type: functional; conditions: RXF 393, 48 h; outline: as §3
SK-MEL-5 = assay: Cytotoxicity against human SK-MEL-5 cells; type: cell-based; outline: as §1
NCI-H23 [13] = assay: Anticancer activity against human NCI-H23 cells after 48 hrs by sulforhodamine B assay; type: functional; conditions: NCI-H23, 48 h; outline: as §3
K562 = assay: Anticancer activity against human K562 cells after 48 hrs by sulforhodamine B assay; type: functional; conditions: K562, 48 h; outline: as §3
SN12C = assay: Anticancer activity against human SN12C cells after 48 hrs by sulforhodamine B assay; type: functional; outline: as §3
MCF7 [14] = assay: Cytotoxicity against human MCF7 cells; type: cell-based; outline: as §1
NCI/ADR-RES [15] = assay: Anticancer activity against human NCI/ADR-RES cells after 48 hrs by sulforhodamine B assay; type: functional; outline: as §3
LOX IMVI [16] = assay: Anticancer activity against human LOXIMVI cells after 48 hrs by sulforhodamine B assay; type: functional; outline: as §3
SK-MEL-2 = assay: Cytotoxicity against human SK-MEL-2 cells; type: cell-based; outline: as §1
UO-31 [17] = assay: Cytotoxicity against human UO31 cells; type: cell-based; outline: as §2
OVCAR-8 = assay: Anticancer activity against human OVCAR8 cells after 48 hrs by sulforhodamine B assay; type: functional; conditions: OVCAR-8, 48 h; outline: as §3
NCI-H460 = assay: Anticancer activity against human NCI-H460 cells after 48 hrs by sulforhodamine B assay; type: functional; conditions: NCI-H460, 48 h; outline: as §3
MDA-MB-468 = assay: Cytotoxicity against human MDA-MB-468 cells; type: cell-based; outline: as §1
BT-549 = assay: Anticancer activity against human BT549 cells after 48 hrs by sulforhodamine B assay; type: functional; conditions: BT-549, 48 h; outline: as §3
T47D = assay: Anticancer activity against human T47D cells after 48 hrs by sulforhodamine B assay; type: functional; outline: as §4
OVCAR-4 [18] = assay: Anticancer activity against human OVCAR4 cells after 48 hrs by sulforhodamine B assay; type: functional; conditions: OVCAR-4, 48 h; outline: as §3
U-251 = assay: Cytotoxicity against human U251 cells; type: cell-based; outline: as §2

## Cc1ccc(C2=NNC(c3cc(Cc4ccc(O)c(C5CC(c6ccc(C)cc6)=NN5)c4)ccc3O)C2)cc1 (stereo not drawn)
NCI/ADR-RES [1]
  LC50: > 100 µM
SW-620 [2]
  LC50: > 100 µM
NCI-H23 [3]
  LC50: > 100 µM
MCF7 [4]
  GI50: 3.3 µM
CCRF-CEM [5]
  LC50: > 100 µM
HOP-92 [6]
  GI50: 8.28 µM
NCI-H522
  GI50: 3.64 µM
LOX IMVI [7]
  LC50: > 100 µM
HOP-92 [8]
  LC50: > 100 µM
CCRF-CEM [9]
  GI50: 3.85 µM
SW-620 [10]
  GI50: 7.96 µM
OVCAR-4 [11]
  LC50: > 100 µM
SNB-75
  LC50: > 100 µM
RPMI-8226
  LC50: > 100 µM
UO-31 [12]
  GI50: 4.29 µM
A549
  LC50: > 100 µM
RXF 393
  GI50: 4.18 µM
SK-MEL-5
  LC50: 31.7 µM
NCI-H23 [13]
  GI50: 5.3 µM
K562
  GI50: 7.73 µM
SN12C
  GI50: 8.84 µM
MCF7 [14]
  LC50: 71.8 µM
NCI/ADR-RES [15]
  GI50: 7.39 µM
LOX IMVI [16]
  GI50: 7.38 µM
SK-MEL-2
  LC50: > 100 µM
UO-31 [17]
  LC50: > 100 µM
OVCAR-8
  GI50: 6.36 µM
NCI-H460
  GI50: 4.88 µM
MDA-MB-468
  LC50: > 100 µM
BT-549
  GI50: 4.66 µM
T47D
  GI50: 4.61 µM
OVCAR-4 [18]
  GI50: 5.36 µM
U-251
  LC50: > 100 µM
